TROY NFkB inh = inhibitors of TROY-driven NF-kB signaling, primary screen, Q293 LMP1-TROYcd cells, NF-kB luciferase, uHTS | Q293 LMP1-TROYcd NF-kB luciferase reporter, 4 h | inhibition, % at 10 µM | 360,000 tested, 0.98% active | AID 1347056, 2019;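 active = compounds whose plate-normalised and pattern-corrected inhibition of the luciferase reporter signal at the single screening dose is 50% or more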
LGR2 antag = inhibitors of bursicon-induced LGR2 CRE-luciferase signal, primary screen, cell-based, HEK293, CRE-luciferase reporter, bursicon stimulation; Drosophila bursicon receptor LGR2 (rickets); bursicon-stimulated, 4 h; inhibition, % at 9.99 µM; 380,000 tested, 0.35% active;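 active = drop in luminescence signal, shown as inhibition above about 50% in the replicate tests, limit read from the data, passing the limit was not always enough; inconclusive = probably only some replicates passing the limit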;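 note: agonist challenge used bursicon conditioned medium at about half maximal strength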
Xi reactivation = activators of inactive X chromosome reactivation, primary screen, imaging, XiGFP fibroblasts, GFP high-content imaging, set 2; XiGFP mouse fibroblasts, % GFP-positive cells imaging, 3 d; cells co-treated with 5-aza-dC sensitizer; scaled so ellipticine positive control = 100%; activation, % at 7.58 µM; 360,000 tested, 0.055% active;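 active = mean normalized replicate activation at least 10% and every replicate at or above 10%; inconclusive = only one of the two criteria met; inactive = mean below 10% and not all replicates reach 10%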;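 note: 0% = median of on-plate neutral control wells and 100% = ellipticine 6 µM median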
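Material: SV40-immortalized XiGFP fibroblast cells, line 68-5-11 | Buffer or medium: DMEM containing 5-aza-dC | Dosing: One concentration, pinned | Times: 3 d treatment, 15 min room-temperature fixation | Controls: Ellipticine 6 µM positive control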
EWS-Fli block = EWS/Fli-driven NR0B1 reporter inhibitors, primary screen, A673 cells, NR0B1 luciferase, luminescence, MLPCN library. inhibition, % at 12.6 µM. 350,000 tested, 0.67% active. viability-normalised;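 active = mean inhibition of at least 50% after viability correction, with every replicate also passing that limit; inconclusive = mean reaches 50% but only one of two replicates passes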;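 note: firefly luciferase signal divided by Alamar Blue viability fluorescence both relative to DMSO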
FN deposit inh = inhibitors of fibronectin matrix deposition, primary screen, AH1F cells, Alexa488-fibronectin fluorescence, plate reader. AH1F fibroblasts, overnight. inhibition, % at 12.6 µM. 350,000 tested, 0.086% active. AID 743247, 2014;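 active = mean inhibition across replicates of 30% or more, regardless of how many single replicates reach that level; inconclusive = mean under 30% yet at least half of replicates reach 30%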;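 note: positive control wells lacked labelled fibronectin entirely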
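Assay system: AH1F fibroblasts / Quantity: 10000 cells per well / Medium: DMEM plus 2% serum, read in PBS / Reagent: labelled fibronectin 24 nM / Dosing: single dose, pinned / Times: 1 h cell attachment, overnight exposure to compound and label / Signal: fluorescence, ex 485 nm, em 525 nm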
TWEAK Fn14 block = inhibitors of TWEAK-Fn14 signaling, primary screen, luciferase reporter cells, uHTS; TWEAK-stimulated Fn14 reporter cells, luciferase luminescence, 8 h; inhibition, % at 10 µM; AID 1159606, 2016; 360,000 tested, 2% active; in the data active = inhibition above about 50%
Starred values were filed as active, the others as inactive; ? = inconclusive; . = not tested or not shown. Most compounds without a hit are left out; they make up all but 2.3% or so of the library.

SMILES | TROY NFkB inh | LGR2 antag | Xi reactivation | EWS-Fli block | FN deposit inh | TWEAK Fn14 block
CCCNC(=O)Nc1ccc2c(c1)C(=O)N(C)C[C@@H](OC)[C@H](C)CN(C(=O)C1CCC1)[C@@H](C)CO2 | . | -19 | 0 | -1 | -1 | .
O=C(Nc1ccc(Cl)c(C(F)(F)F)c1)NC1CC2CCCC(C1)N2Cc1ccccc1 (stereo unspecified) | . | 82* | 0 | 18 | 4 | .
CC(=O)c1c(O)c2ccccc2n(C2CCCCC2)c1=O | 56* | . | 0 | 18 | 4 | 65*
COC(=O)c1ccc(C(=O)OC)c(NC(=O)CN(c2ccc3c(c2)OCO3)S(C)(=O)=O)c1 | 57* | -9 | . | 9 | . | 23
CNC(=O)C[C@@H]1CC[C@H]2[C@@H](COc3ccc(NC(=O)c4ccccc4F)cc3C(=O)N2C)O1 | . | -10 | 0 | -6 | -11 | .
O=C(CCNS(=O)(=O)c1cccc2nsnc12)Nc1ccc2c(c1)OCCO2 | 3 | . | . | . | -14 | 58*
C[C@@H]1CCCCO[C@H](CN(C)Cc2ccccc2)[C@H](C)CN([C@H](C)CO)C(=O)c2cc(NC(=O)Cc3ccccc3)ccc2O1 | . | 12 | 0 | 21 | -4 | .
CC(C)(C)N(Cc1ccc2c(c1)OCO2)C(=O)/C=C\S(=O)c1ccccc1 (stereo unspecified) | 28 | 59* | 0 | 46 | 21 | 88*
O=C(N[C@H]1CC[C@H](CCNS(=O)(=O)c2ccc(Cl)cc2)O[C@H]1CO)c1cccc(F)c1 | . | -2 | 0 | -7 | . | .
CCCN(CCC)S(=O)(=O)c1ccc(Cl)c([N+](=O)[O-])c1 | 33 | 84* | 0 | 54* | 8 | 17
O=C(COC(=O)/C=C/c1ccc(Cl)cc1)NCCC1=CCCCC1 | 6 | -5 | 0 | . | 32* | 1
O=C(CCN1CCCCC1)NCC[C@@H]1CC[C@@H](NC(=O)C2CCCCC2)[C@@H](CO)O1 | . | -22 | 0 | -5 | -8 | .
CCC(=O)Nc1ccc2c(c1)OC[C@@H](C)N(C(=O)CC)C[C@@H](C)[C@H](OC)CN(C)C2=O | . | -13 | 0 | 0 | -4 | .
Oc1[nH]c2ccccc2c1C=Nc1ccc2c(c1)OCCO2 | 81* | . | . | . | . | 43
O=C(C[C@H]1CC[C@H](NC(=O)Nc2ccc3c(c2)OCO3)[C@@H](CO)O1)NCc1ccccc1 | . | 11 | 0 | -1 | . | .
c1ccc(COc2cccc(-c3cc4nc(NCCc5ccncc5)ccn4n3)c2)cc1 | 40 | 45 | 0 | -4 | -5 | 61*
CC(C)CN1CCN(C(=O)COC(=O)c2ccc(S(C)(=O)=O)c([N+](=O)[O-])c2)CC1 | 21 | 23 | 0 | 34 | 3 | 80*
Cc1ccc(S(=O)(=O)N(C)C[C@@H]2Oc3ccc(NC(=O)Nc4cccc5ccccc45)cc3C(=O)N([C@@H](C)CO)C[C@H]2C)cc1 | . | 4 | -1 | 2 | . | .
COCC(=O)Nc1ccc2c(c1)C(=O)N(C)[C@H]1CC[C@@H](CC(=O)NCc3ccccc3Cl)O[C@@H]1CO2 | . | 12 | 0 | 3 | -42 | .
Cc1ccc2nc(-c3ccc4c(c3)OCCO4)cn2c1 | 78* | 91* | 0 | 22 | 1 | 101*
O=C(C1CC1)N1CC(=O)N2[C@H](C1)[C@H](c1ccc(C#Cc3cccc(F)c3)cc1)[C@@H]2CO | . | 11 | 0 | 2 | 8 | .
CCCN1C=CC(=C2C(=O)c3ccccc3C2=O)C=C1 | 73* | . | . | . | -11 | 71*
CCNC(=O)Nc1ccc2c(c1)C(=O)N(C)[C@H]1CC[C@H](CC(=O)NCc3ccc(F)cc3)O[C@H]1CO2 | . | 13 | 0 | 5 | -19 | .
CC(=O)Nc1ccc(NC(=O)c2cccc(-c3cc4ccccc4oc3=O)c2)cc1 | -34 | -49 | 0 | -36 | -10 | -14
CCC(=O)N1[C@H](C(=O)N2CCCCC2)[C@@H](CO)[C@@H]2Cn3c(ccc(-c4ccccc4)c3=O)[C@@H]21 | . | -11 | 0 | 6 | . | .
SMILES | TROY NFkB inh | LGR2 antag | Xi reactivation | EWS-Fli block | FN deposit inh | TWEAK Fn14 block
O=[N+]([O-])c1cccc(N=Nc2ccc(O)cc2O)c1 | -15 | 19 | 0 | -18 | -6 | 59*
Clc1ccc(-c2cc(-c3ccccc3)on2)cc1 | -39 | -51 | 0 | -107 | 2 | 34
O=C1C(C=NCCN2CCOCC2)=C(O)c2ccccc21 | 43 | -35 | 0 | . | -1 | 31
CCCNC(=O)N1CC2(CN(C(=O)Cc3cccnc3)C2)c2c([nH]c3cc(OC)ccc23)[C@@H]1CO | . | 14 | 0 | -2 | . | .
O=C1C2CC=CCC2C(=O)N1c1ccc(NCCc2ccc(O)cc2)c([N+](=O)[O-])c1 (stereo unspecified) | 1 | 2 | 0 | -30 | 6 | 57*
COc1ccc(CN(C)C[C@H]2OCCCC[C@H](C)Oc3ccc(NC(=O)Nc4ccc(C(F)(F)F)cc4)cc3C(=O)N([C@H](C)CO)C[C@@H]2C)cc1 | . | 20 | 0 | 71* | . | .
COc1ccc(NC(=O)CN2CCC3(O)CCCCC3C2c2ccccc2OC)cc1 (stereo unspecified) | . | 11 | . | . | . | .
Cc1ccc(C)c(C(=O)CN2C(=O)c3ccccc3C2=O)c1 | -29 | 8 | 0 | -5 | 11 | -19
COC(=O)c1ccc2nc(-c3ccc(S(C)(=O)=O)cc3)cn2c1 | -41 | -39 | 0 | -17 | -2 | -3
Cc1ccc(C(=O)Oc2cc(N)n(S(=O)(=O)c3ccc(C)cc3)n2)cc1 | 43 | 6 | 0 | 1 | . | 68*
CO[C@H]1CN(C)C(=O)c2cc(NC(=O)C3CCOCC3)ccc2OC[C@@H](C)N(CC2CC2)C[C@@H]1C | . | 3 | 0 | -8 | -3 | .
CC(C)(C)c1cc[n+](C2=C([O-])c3ccccc3C(=O)/C2=N\S(=O)(=O)c2ccccc2)cc1 | 60* | 3 | 0 | 3 | -4 | 80*
CCOc1ccc(/C=C2\SC(=S)N(CCC(=O)O)C2=O)cc1 | 58* | -37 | 0 | 73* | -2 | 86*
CCCc1cc(=O)[nH]c(SCC(=O)N2N=C(c3ccc(Cl)cc3)CC2c2ccco2)n1 (stereo unspecified) | 29 | -26 | 0 | 2 | 3 | 69*
CCNC(=O)C[C@@H]1CC[C@@H]2[C@H](COc3ccc(NC(=O)c4ccc(F)c(F)c4)cc3C(=O)N2C)O1 | . | 5 | 0 | 4 | -7 | .
COC(=O)c1ccc(CSc2nnc(NC(=O)C3CC(=O)N(c4ccc5c(c4)OCCO5)C3)s2)cc1 (stereo unspecified) | 44 | -3 | 0 | . | 2 | 54*
O=[N+]([O-])c1ccc(/C=C/C2=NN(c3ccccc3)C(c3ccco3)C2)cc1 (stereo unspecified) | -56 | -19 | 89* | . | -149 | -23
CCN(Cc1ccc2c(c1)OCO2)C(=O)CSc1ncnc2sccc12 | -17 | -5 | 0 | -11 | -7 | -14
Cc1nc2nc(-c3ccc(F)cc3)cn2nc1C | -36 | -5 | 0 | 20 | -4 | 15
CCc1nc(N)nc(N)c1-c1ccc(N(C)Cc2ccccc2)c([N+](=O)[O-])c1 | 47 | 22 | 0 | 56* | 2 | 68*
